Compounds with a hit are over-represented: about 2.1% of the library has one in this group of screens.
NS3 helicase inh: inhibitors of Hepatitis C virus NS3 helicase; NS3 helicase DNA unwinding, Cy5 molecular beacon fluorescence; inhibition, % at 10.9 µM; 290,000 tested, 0.56% active;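 active means inhibition above the mean of all tested compounds plus 3 SD, set per campaign, cut at about 35% in these data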
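Assay system – hepatitis C virus NS3 helicase domain fragment enzyme · Buffer or medium – MOPS pH 6.5, MgCl2, DTT, Tween20, BSA · Reagent – Cy5/quencher beacon DNA duplex and ATP to start · Compound – single 10.9 µM dose · Timing – 1 h at 25 °C · Technique – Cy5 beacon fluorescence read at start and 1 h · Measure – % inhibition of unwinding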
PABP polyA inh: PABP-poly(A) binding inhibition | AID 2014 | 290,000 tested, 1% active | inhibition, % at 35 µM | P11940 | PABP-poly(A) RNA binding, fluorescence polarization;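 further: calls also rest on retests at 20 µM and on dose response follow-up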
ZTA counter: counter-screen for EBNA-1 inhibitors: inhibitors of Epstein-Barr virus ZTA. 320,000 tested, 0.15% active. P03206. ZTA-DNA binding, fluorescence polarization. inhibition, % at 11 µM; in the data active means inhibition above about 33%
PABP1 MLLE inh: blocks PAM2 peptide binding to the PABP1 MLLE domain; 360,000 tested, 0.36% active; inhibition, % at 20 µM; GST-MLLE / FITC-PAM2 fluorescence polarization; in the data active means inhibition above about 35%, passing the limit was not always enough
EBNA-1 inh: blocks EBNA-1 binding to DNA; 300,000 tested, 0.34% active; AID 1950; inhibition, % at 14.8 µM; EBNA-1 DNA binding, fluorescence polarization; in the data active means inhibition above about 28%
eIF4H inh: inhibitors of RNA binding by human eIF4H; Q15056; AID 2012; eIF4H fluorescence polarization binding assay; 290,000 tested, 0.94% active; inhibition, % at 35 µM;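 further: calls also rest on retests at 20 µM and on dose response follow-up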
NS3 hel confirm: HCV NS3 helicase inhibition, confirmation assay. shares compounds with NS3 helicase inh. NS3 helicase DNA unwinding, Cy5 molecular beacon fluorescence. inhibition, % at 10.9 µM. 1,600 tested, 31% active. AID 1943;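 active means inhibition above the mean of all tested compounds plus 3 SD, cutoff set per campaign, cut at about 36% in these data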
FID counter trip: intercalator displacement, NS3 helicase counter-screen | shares compounds with NS3 helicase inh | DNA fluorescent intercalator displacement, fluorescence | inhibition, % at 7.9 µM | 1,600 tested, 4% active; in the data active means inhibition above about 37%;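 further: higher means more displacement of ethidium bromide from the DNA hairpin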
FID counter DR: displaces fluorescent intercalator from DNA, HCV helicase counter-screen. 120 tested, under 10 active. shares compounds with NS3 helicase inh. fluorescent intercalator displacement from DNA, fluorescence. IC50, µM
Numbers stand for hits; i = inactive; nt = not tested or not shown. Unless noted, how the calls were made is not given here.

SMILES	NS3 helicase inh	PABP polyA inh	ZTA counter	PABP1 MLLE inh	EBNA-1 inh	eIF4H inh	NS3 hel confirm	FID counter trip	others
CCOC(=O)/C=c1\s/c(=C(\C#N)C(=O)OCC)n(-c2ccccc2)c1=O	57	i	i	i	i	i	i	i
O=S(=O)(c1ccccc1)N(c1ccccc1)S(=O)(=O)c1ccccc1	nt	nt	nt	i	nt	nt	nt	nt
O=S1(=O)CCN(CCCCc2ccccc2)CC1	nt	nt	nt	i	nt	nt	nt	nt
O=C(N/N=C/c1c(O)ccc2ccccc12)c1ccc(CO)nc1	39	i	i	i	i	i	i	i
Cc1cc(C)nc(NN=CC2=C(N3CCOCC3)/C(=C/c3ccc(Cl)cc3)CC2)n1	nt	nt	nt	i	nt	nt	nt	nt
Cc1ccc(S(=O)(=O)NCCC(=O)Nc2ccc(Cl)c(Cl)c2)cc1C	i	i	i	i	i	i	nt	nt
COc1cccc(-c2coc3c(C)c4oc(=O)c(CC(=O)O)c(C)c4cc23)c1	44	i	i	i	i	i	59	i
O=C(O)c1cccnc1SCc1cccc(Br)c1	38	i	i	i	i	i	i	i
Cc1cc(C)cc(NC(=O)C2CCN(S(=O)(=O)c3ccc4c(c3)NC(=O)C(C)S4)CC2)c1 (configuration not stated)	43	i	i	i	i	i	i	i
NC(=O)CC1Nc2cccc3cccc(c23)NC1=O (configuration not stated)	61	i	i	i	i	i	i	i
O=C(O)Cc1sc(N/N=C\c2ccncc2)nc1-c1ccccc1	55	i	i	i	i	i	i	i
CC1(C)Cc2c(C#N)c(NCCc3ccccc3)nc(-c3ccco3)c2CO1	40.2	i	i	i	i	i	62.9	i	FID counter DR=i
CC[C@@H](C)[C@H](NC(=O)Cc1c(C)c2cc3c(C)coc3c(C)c2oc1=O)C(=O)O	i	i	i	i	i	i	nt	nt
COc1ccc(C(=O)OCC(=O)NC(C)CCc2ccccc2)c(OC)c1 (configuration not stated)	i	i	i	i	i	i	nt	nt
Cc1oc2c(c(C)cc3oc(=O)c(CC(=O)N[C@@H](CC(C)C)C(=O)O)c(C)c32)c1C	47	i	nt	i	nt	i	i	i
Clc1ccccc1Cn1c(/C=C/c2ccco2)nc2ccccc21	52	i	i	i	i	i	i	i
Cc1c(C(=O)NNC(=S)Nc2ccc(S(N)(=O)=O)cc2)oc2ccccc12	38.3	i	i	i	i	i	i	i
O=C(/C=C/c1ccco1)Nc1cccc(S(=O)(=O)N2CCOCC2)c1	i	i	i	i	i	i	nt	nt
COc1ccc(C(=O)N/C(=C/c2ccco2)C(=O)NCc2ccco2)cc1	i	i	i	i	i	i	nt	nt
CCOC(=O)c1c(C)oc2c(F)c(F)c(F)c(F)c2c1=O	42	i	i	i	i	i	i	i
COC(=O)CNC(=O)C1CCCN1C(=O)OC(C)(C)C (configuration not stated)	i	i	i	i	i	i	nt	nt
Cc1nnc(Cn2cnc3c2c(=O)n(C)c(=O)n3C)o1	39	i	i	i	i	i	i	i
Cc1cc(-n2c(C)cc(C(=O)CSc3ccc4c(c3)OCCO4)c2C)no1	37	i	i	i	i	i	i	i
Cn1c(/C=C/c2ccccc2)nc2ccccc2c1=O	i	i	i	i	i	i	nt	nt
CCOc1cc(C(=O)OCC(=O)Nc2ccc(Cl)cn2)ccc1OCC(=O)N1CCOCC1	i	i	i	i	i	i	nt	nt
C=CCn1c(SCCC)nc2sc3c(c2c1=O)CCc1ccccc1-3	60.2	i	i	i	i	i	i	i
O=C(C1CC1)N(Cc1ccco1)c1nc(-c2ccccc2)cs1	i	i	i	i	i	i	nt	nt
COC(=O)c1ccc(NC(=O)C(=O)N2CCN(C(=S)Nc3cccc(C)c3C)CC2)cc1	i	i	i	i	i	i	nt	nt
Cc1nn(Cc2ccc(Cl)cc2)c(C)c1NC(=O)c1cc(-c2ccco2)on1	i	i	i	i	i	i	nt	nt

Source: PubChem BioAssay (several laboratories)
